High-throughput results (PubChem)
Rows were chosen to be rich in hits. Some 2.6% of all compounds tested hit in one or more screens of this group.
rCAG binder – binds r(CAG) RNA repeats; r(CAG) RNA repeat, TO-PRO-1 dye displacement fluorescence; inhibition, % at 3 µM; hit rate 1.3% among 370,000;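 active means inhibition above the plate cutoff, the mean of all test compounds on that plate plus 3 SD, cut at about 35% in these data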;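 further: 0% = DMSO alone and 100% = 100 µM mitoxantrone as full dye displacement; higher means more dye released from RNA so lower well fluorescence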
NR1D1 modulator – modulates human Rev-erb alpha binding to DNA; activity, % at 10 µM; hit rate 0.79% among 370,000; P20393; Rev-erbα–FITC-DNA binding, fluorescence polarization, 90 min;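 active means activity above about 14%, limit read from the data; passing the limit was not always enough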;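 further: 0% = DMSO wells with 35 nM protein and 100% = DMSO wells with 750 nM protein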
NR2E3 ag-1 – activates human photoreceptor nuclear receptor NR2E3 | GST-NR2E3/biotin-RetCOR TR-FRET, 1536-well | inhibition of corepressor binding, % at 4.78 µM | hit rate 0.12% among 320,000;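 active means percent inhibition above the cutoff of mean plus 3 SD of all tested compounds, set per screening campaign, cut at about 20% in these data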;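 further: 0% = DMSO wells and 100% = biotin wells as full block of FRET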
Target sequence (Q9Y5X4 whole entry, looked up): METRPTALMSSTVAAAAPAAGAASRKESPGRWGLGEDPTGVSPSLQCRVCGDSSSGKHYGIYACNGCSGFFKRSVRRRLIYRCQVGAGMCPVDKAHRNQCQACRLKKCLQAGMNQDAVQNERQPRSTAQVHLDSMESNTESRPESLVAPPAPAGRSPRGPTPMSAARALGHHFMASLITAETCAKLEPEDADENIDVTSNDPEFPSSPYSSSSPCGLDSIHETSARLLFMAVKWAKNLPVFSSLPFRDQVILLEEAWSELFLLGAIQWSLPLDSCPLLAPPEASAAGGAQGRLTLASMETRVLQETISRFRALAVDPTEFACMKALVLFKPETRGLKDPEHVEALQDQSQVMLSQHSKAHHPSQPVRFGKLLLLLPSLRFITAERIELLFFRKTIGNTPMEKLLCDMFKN
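Format: 1536-well format; test system: GST-NR2E3 and biotin-RetCOR proteins; read-out basis: percent inhibition of TR-FRET ratio; timing: 5 h incubation at 4 °C; detection: time-resolved FRET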
PG9 Ab binder – PG9 antibody binding by small molecule; TR-FRET gp120-PG9 antibody binding; hit rate 0.43% among 360,000; inhibition, % at 6.7 µM; in the data active means inhibition above about 8.5%
NR2E3 ag-2 – activates human NR2E3 receptor; Q9Y5X4; CHO-S Gal4-NCOR/VP16-NR2E3 two-hybrid, luciferase; inhibition of corepressor binding, % at 3.98 µM; hit rate 0.35% among 360,000;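 active means inhibition above the mean of all tested compounds plus 3 SD, cut at about 70% in these data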;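 further: 0% = DMSO with NR2E3 transfected cells and 100% = cells lacking NR2E3 construct; higher means lower luciferase signal from less NR2E3 corepressor binding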
rCAG binder conf – r(CAG) RNA repeat binding, confirmation; hit rate 70% among 4,300; shares compounds with rCAG binder; inhibition, % at 3 µM; AID 652065; TO-PRO-1 dye displacement fluorescence;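 active means inhibition above a per-plate cutoff, the mean inhibition of sample wells plus 3 SD, cut at about 35% in these data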;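 further: loss of TO-PRO-1 fluorescence as compound displaces dye from 1x1 AA loop RNA; 0% = DMSO only wells and 100% = 100 µM mitoxantrone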
dCAG dye counter – DNA CAG dye complex inhibition counter-screen | shares compounds with rCAG binder | d(CAG) DNA oligo TO-PRO-1 dye displacement, fluorescence | inhibition, % at 3 µM | hit rate 94% among 4,300;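 active means inhibition above its plate's cutoff, the mean test-well inhibition plus 3 SD, cut at about 4.8% in these data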;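 further: 0% = DNA dye mix with DMSO and 100% = 100 µM mitoxantrone; hits displace the dye from DNA and so lower well fluorescence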
dCAG dye DR – disrupts DNA CAG TO-PRO-1 complex in dose response | DNA CAG/GTC duplex TO-PRO-1 dye displacement fluorescence | hit rate 20% among 250 | IC50, µM | shares compounds with rCAG binder; in the data active means IC50 below about 10 µM
The depositor's hits bear a star; . = not tested or not shown.

SMILES	rCAG binder	NR1D1 modulator	NR2E3 ag-1	PG9 Ab binder	NR2E3 ag-2	rCAG binder conf	dCAG dye counter	others
Cc1ccc(S(=O)(=O)N2[C@@H](c3cccc(C)c3)C(C(=O)O)=C[C@H]2CC2CCCC2)cc1	49*	2	.	-1	-16	52*	18*
CCN1CCN(c2oc(-c3ccccc3)nc2S(=O)(=O)c2ccc(C)cc2)CC1	-6	3	.	0	2	.	.
C[C@H]1CN([C@@H](C)CO)C(=O)CCCn2nncc2CO[C@@H]1CN(C)S(=O)(=O)c1cccs1	2	-3	.	0	.	.	.
Cc1ccc(C2(C)NC(=O)N(CC(=O)Nc3ccc(S(=O)(=O)Nc4nccs4)cc3)C2=O)cc1 (stereo not given)	51*	1	1	0	22	31	12*
Cc1ccc(C)c(/C=C(\C(=O)O)c2ccc(S(=O)(=O)N3CCCCC3)s2)c1	47*	-8	-1	0	-18	45*	19*
CCCCOc1cc(C(=O)NCCN(CC)CC)c2ccccc2n1	-1	-5	-1	-1	-21	.	.
CCOC(=O)c1sc(=NC(=O)c2cccc(C)c2)n(C)c1C	-1	-1	4	1	-48	.	.
CCOC(=O)Cc1ccc(Nc2nc(NCc3ccccc3)nc3ccsc23)cc1	1	-3	.	2	9	.	.
CSCc1ccc(C(=O)OCc2nc3ccccc3s2)o1	4	2	.	1	-69	.	.
O=C(Nc1ccc(S(=O)(=O)Nc2nccs2)cc1)c1ccc(F)c(S(=O)(=O)N2CCOCC2)c1	45*	7	0	-1	-16	37*	16*
COc1cc(/C=C(/C#N)c2ccc(F)cc2)ccc1OCc1ccc(C(=O)O)o1	52*	5	0	-1	-7	46*	10*
COc1cc(C2C(C(C)=O)=C(O)C(=O)N2CCN(C)C)ccc1O (stereo not given)	2	-3	-1	-1	-14	.	.
O=C(CSc1nc(-c2ccc(F)cc2)nc2ccc(F)cc12)Nc1cccc(C(=O)O)c1	18	2	7	8	7	.	.
Cc1ccc2nc(Cl)c(/C=N/Nc3ccc(C(=O)O)cc3)cc2c1	41*	-4	-4	-6	-22	23	5.3*
O=[N+]([O-])c1cccc(S(=O)(=O)Nc2nc3ccccc3nc2Nc2cccc(S(=O)(=O)N3CCCCC3)c2)c1	52*	8	.	-2	-8	95*	86*
O=C1/C(=C\c2cccc([N+](=O)[O-])c2O)SC(=S)N1Cc1ccccc1	37*	-16	4	0	-21	93*	78*
O=C(CN1C(=O)c2ccccc2S1(=O)=O)c1cccc(Br)c1	-2	-1	0	0	-11	.	.
CCn1c(SCC(=O)c2ccc(O)c(O)c2)nnc1-c1ccccc1	8	-2	1	0	-23	.	.
OC[C@@H](O)C(O)[C@@H](O)CO (stereo not given in full)	3	-4	.	-1	6	.	.
CCc1nnc(NS(=O)(=O)c2ccc(N/C=C\C(=O)c3ccc(C)cc3)cc2)s1	55*	-3	3	2	-91	72*	39*
COc1cccc(CN2c3ccc(Br)cc3C(=O)CS2(=O)=O)c1	52*	2	5	-2	25	39*	16*
Cc1ccc(NS(=O)(=O)c2ccccc2)c(NS(=O)(=O)c2ccccc2)c1	49*	-3	.	-2	17	48*	13*
CCCS(=O)(=O)c1c(S(=O)(=O)CCC)c2c(N)cccn2c1C(=O)c1ccc(Br)cc1	52*	7	1	0	-2	21	11*
CC(CCl)n1c(=O)c2ccccc2n1C(=O)c1ccccc1 (stereo not given)	2	8	.	-2	-15	.	.
CCN1CCN(Cc2ccc(NC(=O)c3ccc(C)c(NC(=O)c4nccn4C)c3)cc2C(F)(F)F)CC1	1	-3	1	0	-11	.	.
SMILES	rCAG binder	NR1D1 modulator	NR2E3 ag-1	PG9 Ab binder	NR2E3 ag-2	rCAG binder conf	dCAG dye counter	others
O=C(CN(c1cccc(Br)c1)S(=O)(=O)c1ccccc1)N/N=C/c1cc([N+](=O)[O-])ccc1O	77*	0	-4	-2	20	89*	62*
Cc1ccc(Cl)cc1N1CCN(C(=O)Cc2c(C(=O)O)[nH]c3ccccc23)CC1	51*	1	1	0	-12	48*	14*
CCc1ccc(N=C2NC(=O)/C(=C/c3cc(Br)c(OCC(=O)O)c(OC)c3)S2)cc1	57*	-5	5	-2	-30	56*	19*
CCC(CC)c1nnc(NC(=O)c2cccc(S(=O)(=O)N3CCOCC3)c2)s1	6	3	.	-1	-17	.	.
Cc1ccccc1-c1ccc2c(c1)[C@@H]1C[C@H]3[C@@H](CN1CC2)[C@H](C)ON3C	4	-1	.	-3	.	.	.
COC(=O)C1=C(C)N(Cc2cccc(C(F)(F)F)c2)C(=NCc2ccc(OC)cc2)NC1c1ccc(Cl)cc1 (stereo not given)	8	-6	.	0	.	.	.
COc1cccc(C(=O)Nc2ccc(S(=O)(=O)Nc3onc(C)c3C)cc2)c1	16	-4	0	1	6	.	.
CCNC(=O)Cc1c(OC)ccc2cc(Br)ccc12	0	-3	4	7	-15	.	.
O=C(O)C/C(=C\c1cc(Cl)c2c(c1)OCO2)c1nc2ccccc2s1	47*	-2	3	-3	-17	45*	18*
COc1ccccc1OCC(=O)Nc1ccc(C(=O)Nc2ccccc2C(=O)O)cc1	58*	5	.	-2	-35	65*	23*
Cc1ccc(-c2nn(Cc3ccccc3)cc2/C=C/C(=O)O)cc1	3	2	0	-1	-29	.	.
COc1cccc(/C=C2\SC(=S)N(NS(=O)(=O)c3ccccc3)C2=O)c1OC	74*	0	2	0	-16	65*	28*
